From ChEMBL document CHEMBL1155155, “Single-dose pharmacokinetics of intravenous itraconazole and hydroxypropyl-beta-cyclodextrin in infants, children, and adolescents” (Antimicrob Agents Chemother, 2007)

Columns and labels:
[1] = Apparent volume of distribution in children of >2-6 yrs age at risk for fungal infection at 2.5 mg/kg, iv in 0.1 g/kg hydroxypropyl-beta-cyclodextrin administered as single dose; format: ADME, organism-based; set-up: dose 2.5 mg/kg, route intravenous; details: human, in vivo
Outline: (§1)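 Single 1-h IV infusion. Plasma sampled from the contralateral limb predose and at 1–120 h (>2 y) or 1–96 h (<2 y). Itraconazole was extracted with internal standard and quantified by C18 HPLC with UV 263 nm detection, linear range 2–2,000 ng/ml. Noncompartmental analysis: Cmax by inspection, AUC0-24 by trapezoidal rule, AUC extrapolated via λz, CL and Vz from AUC0-∞.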

Homo sapiens [2] = assay: Half life in children of >2-6 yrs age at risk for fungal infection assessed as hydroxyitraconazole level at 2.5 mg/kg, iv in 0.1 g/kg hydroxypropyl-beta-cyclodextrin administered as single dose; format: ADME, organism-based; set-up: dose 2.5 mg/kg, route intravenous; details: in vivo
Outline: (§2)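 Single 1-h constant-rate IV infusion. Venous plasma sampled predose and to 120 h (>2 y) or 96 h (<2 y), then stored at –20°C. Hydroxyitraconazole was measured by borate/isoamylalcohol-heptane extraction, HCl back-extraction, C18 HPLC and UV 263 nm, with a linear range of 5–5,000 ng/ml. Noncompartmental analysis: Cmax and tmax by inspection, AUC0-24 by trapezoidal rule.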

Homo sapiens [3] = assay: Tmax in children of >2-6 yrs age at risk for fungal infection assessed as hydroxyitraconazole level at 2.5 mg/kg, iv in 0.1 g/kg hydroxypropyl-beta-cyclodextrin administered as single dose; format: ADME, organism-based; set-up: dose 2.5 mg/kg, route intravenous; details: in vivo; outline: as §2
[4] = Cmax in human at risk for fungal infection at 2.5 mg/kg, iv in 0.1 g/kg hydroxypropyl-beta-cyclodextrin administered as single dose; format: ADME, organism-based; set-up: dose 2.5 mg/kg, route intravenous; details: in vivo; outline: as §1
Homo sapiens [5] = assay: Half life in children of >6-12 yrs age at risk for fungal infection assessed as hydroxyitraconazole level at 2.5 mg/kg, iv in 0.1 g/kg hydroxypropyl-beta-cyclodextrin administered as single dose; format: ADME, organism-based; set-up: dose 2.5 mg/kg, route intravenous; details: in vivo; outline: as §2
Homo sapiens [6] = assay: Half life in adolescents of >12-16 yrs age at risk for fungal infection assessed as hydroxyitraconazole level at 2.5 mg/kg, iv in 0.1 g/kg hydroxypropyl-beta-cyclodextrin administered as single dose; format: ADME, organism-based; set-up: dose 2.5 mg/kg, route intravenous; details: in vivo; outline: as §2
[7] = Apparent volume of distribution in human at risk for fungal infection at 2.5 mg/kg, iv in 0.1 g/kg hydroxypropyl-beta-cyclodextrin administered as single dose; format: ADME, organism-based; set-up: dose 2.5 mg/kg, route intravenous; details: in vivo; outline: as §1
[8] = Apparent volume of distribution in infants of 0.6-2 yrs age at risk for fungal infection at 2.5 mg/kg, iv in 0.1 g/kg hydroxypropyl-beta-cyclodextrin administered as single dose; format: ADME, organism-based; set-up: dose 2.5 mg/kg, route intravenous; details: human, in vivo; outline: as §1
Homo sapiens [9] = assay: AUC (0 to 24 hrs) in human at risk for fungal infection assessed as hydroxyitraconazole level at 2.5 mg/kg, iv in 0.1 g/kg hydroxypropyl-beta-cyclodextrin administered as single dose; format: ADME, organism-based, Plasma; set-up: time < 24 hr, dose 2.5 mg/kg, route intravenous; details: in vivo; outline: as §2
Homo sapiens [10] = assay: Tmax in children of >6-12 yrs age at risk for fungal infection assessed as hydroxyitraconazole level at 2.5 mg/kg, iv in 0.1 g/kg hydroxypropyl-beta-cyclodextrin administered as single dose; format: ADME, organism-based; set-up: dose 2.5 mg/kg, route intravenous; details: in vivo; outline: as §2
Homo sapiens [11] = assay: Cmax in children of >2-6 yrs age at risk for fungal infection assessed as hydroxyitraconazole level at 2.5 mg/kg, iv in 0.1 g/kg hydroxypropyl-beta-cyclodextrin administered as single dose; format: ADME, organism-based; set-up: dose 2.5 mg/kg, route intravenous; details: in vivo
Outline: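 Single constant-rate IV infusion over 1 h. Heparinised venous plasma was drawn predose and at 1–120 h (>2 yr) or 1–96 h (<2 yr, randomised to the itraconazole/metabolite arm), then stored at –20°C. Analysis used borate-buffered liquid-liquid extraction with internal standard, C18 HPLC and UV detection at 263 nm, linear 5–5,000 ng/ml. Individual Cmax was read by visual inspection, noncompartmental.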

Homo sapiens [12] = assay: Cmax in adolescents of >12-16 yrs age at risk for fungal infection assessed as hydroxyitraconazole level at 2.5 mg/kg, iv in 0.1 g/kg hydroxypropyl-beta-cyclodextrin administered as single dose; format: ADME, organism-based; set-up: dose 2.5 mg/kg, route intravenous; details: in vivo; outline: as §2
[13] = Half life in human at risk for fungal infection at 2.5 mg/kg, iv in 0.1 g/kg hydroxypropyl-beta-cyclodextrin administered as single dose; format: ADME, organism-based; set-up: dose 2.5 mg/kg, route intravenous; details: in vivo; outline: as §1
[14] = Half life in children of >2-6 yrs age at risk for fungal infection at 2.5 mg/kg, iv in 0.1 g/kg hydroxypropyl-beta-cyclodextrin administered as single dose; format: ADME, organism-based; set-up: dose 2.5 mg/kg, route intravenous; details: human, in vivo; outline: as §1
Homo sapiens [15] = assay: Toxicity in human at risk for fungal infection assessed as occurrence of adverse events at 2.5 mg/kg, iv in 0.1 g/kg hydroxypropyl-beta-cyclodextrin administered as single dose; format: organism-based; set-up: dose 2.5 mg/kg, route intravenous; details: in vivo
Outline: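 Safety was assessed by medical history, physical examination, complete blood count, serum chemistry, liver function tests and urinalysis. These were done before the single 1-h IV infusion and again at study completion. Subjects stayed at the study facility through 24 h postdose.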

Homo sapiens [16] = assay: Tmax in adolescents of >12-16 yrs age at risk for fungal infection assessed as hydroxyitraconazole level at 2.5 mg/kg, iv in 0.1 g/kg hydroxypropyl-beta-cyclodextrin administered as single dose; format: ADME, organism-based; set-up: dose 2.5 mg/kg, route intravenous; details: in vivo; outline: as §2
Homo sapiens [17] = assay: Tmax in human at risk for fungal infection assessed as hydroxyitraconazole level at 2.5 mg/kg, iv in 0.1 g/kg hydroxypropyl-beta-cyclodextrin administered as single dose; format: ADME, organism-based; set-up: dose 2.5 mg/kg, route intravenous; details: in vivo; outline: as §2
[18] = Clearance in human at risk for fungal infection at 2.5 mg/kg, iv in 0.1 g/kg hydroxypropyl-beta-cyclodextrin administered as single dose; format: ADME, organism-based; set-up: dose 2.5 mg/kg, route intravenous; details: in vivo; outline: as §1
[19] = Cmax in infants of 0.6-2 yrs age at risk for fungal infection at 2.5 mg/kg, iv in 0.1 g/kg hydroxypropyl-beta-cyclodextrin administered as single dose; format: ADME, organism-based; set-up: dose 2.5 mg/kg, route intravenous; details: human, in vivo; outline: as §1
[20] = AUC (0 to 24 hrs) in infants of 0.6-2 yrs age at risk for fungal infection at 2.5 mg/kg, iv in 0.1 g/kg hydroxypropyl-beta-cyclodextrin administered as single dose; format: ADME, organism-based; set-up: time < 24 hr, dose 2.5 mg/kg, route intravenous; details: human, plasma; outline: as §1
[21] = Half life in adolescents of >12-16 yrs age at risk for fungal infection at 2.5 mg/kg, iv in 0.1 g/kg hydroxypropyl-beta-cyclodextrin administered as single dose; format: ADME, organism-based; set-up: dose 2.5 mg/kg, route intravenous; details: human, in vivo; outline: as §1
Homo sapiens [22] = assay: AUC (0 to 24 hrs) in adolescents of >12-16 yrs age at risk for fungal infection assessed as hydroxyitraconazole level at 2.5 mg/kg, iv in 0.1 g/kg hydroxypropyl-beta-cyclodextrin administered as single dose; format: ADME, organism-based, Plasma; set-up: time < 24 hr, dose 2.5 mg/kg, route intravenous; details: in vivo; outline: as §2

Vd [1]: 8.3 L/kg | t1/2 (Homo sapiens [2]): 12.7 h | Tmax (Homo sapiens [3]): 2.9 h | Cmax [4]: 1020 ng/mL | t1/2 (Homo sapiens [5]): 14.3 h | t1/2 (Homo sapiens [6]): 12.3 h | Vd [7]: 18.5 L/kg | Vd [8]: 23.6 L/kg | AUC (Homo sapiens [9]): 3811 ng·h/mL | Tmax (Homo sapiens [10]): 1.7 h | Cmax (Homo sapiens [11]): 299 ng/mL | Cmax (Homo sapiens [12]): 321 ng/mL | half-life [13]: 1210 min | half-life [14]: 840 min | Tmax (Homo sapiens [16]): 1.2 h | Tmax (Homo sapiens [17]): 2.2 h | clearance [18]: 11.7 mL/min/kg | Cmax [19]: 827 ng/mL | AUC(0-t) at 24 h [20]: 2120 ng·h/mL | half-life [21]: 1740 min | AUC (Homo sapiens [22]): 3133 ng·h/mL
SMILES: CCC(C)n1ncn(-c2ccc(N3CCN(c4ccc(OCC5COC(Cn6cncn6)(c6ccc(Cl)cc6Cl)O5)cc4)CC3)cc2)c1=O (configuration not stated) [ITRACONAZOLE]
Activity (Homo sapiens [15]): Toxic
